From ChEMBL document CHEMBL1287724, “Discovery of INCB3344, a potent, selective and orally bioavailable antagonist of human and murine CCR2” (Bioorg Med Chem Lett, 2010) come the findings set out here.

Data set [1] deals with C-C chemokine receptor type 2 (Homo sapiens, UniProt P41597). Put plainly: Displacement of [125I]MCP1 from human CCR2 after 30 mins by gamma counter.
Data set [2] concerns the target C-C chemokine receptor type 2 (Mus musculus, UniProt P51683). Put plainly: Displacement of [125I]MCP1 from mouse CCR2 after 30 mins by gamma counter.
Data set [3] is described as follows: Protein binding in human serum assessed as unbound fraction. The conditions noted are these: read-out: PB. In kind it is ADME, cell-free.
The nature of data set [4]: Protein binding in mouse serum assessed as unbound fraction. In kind it is ADME, cell-free. As to conditions: read-out: PB.
In data set [5] the target is Voltage-gated inwardly rectifying potassium channel KCNH2 (Homo sapiens, UniProt Q12809).
The target of data set [6] is T1, C-C chemokine receptor type 1 (Mus musculus, UniProt P51675).
T1 sequence (P51675 whole entry): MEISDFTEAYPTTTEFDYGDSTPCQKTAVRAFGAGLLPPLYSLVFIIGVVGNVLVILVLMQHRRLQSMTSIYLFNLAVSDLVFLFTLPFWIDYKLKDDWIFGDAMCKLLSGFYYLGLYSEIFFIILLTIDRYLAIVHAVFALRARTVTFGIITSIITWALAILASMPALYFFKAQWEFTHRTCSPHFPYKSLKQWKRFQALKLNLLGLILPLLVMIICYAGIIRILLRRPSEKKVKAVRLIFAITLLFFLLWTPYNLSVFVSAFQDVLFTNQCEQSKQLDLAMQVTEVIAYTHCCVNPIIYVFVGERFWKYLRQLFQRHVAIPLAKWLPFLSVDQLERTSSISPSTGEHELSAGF
The experiment in a line: Inhibition of mouse CCR1.

Data set [7] in a line: Clearance in CD-1 mouse at 5 mg/kg, iv. Type of data set: ADME, organism-based. Further details: dose 5 mg/kg, route intravenous. The conditions noted are these: in vivo. A digest of the protocol: (§1)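 CD-1 mice dosed intravenously at 5 mg/kg and orally at 10 mg/kg. Clearance, steady-state volume of distribution and half-life were taken from the iv arm. Cmax and AUC were taken from the po arm. Oral bioavailability was derived from the po and iv exposures.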

A short description of data set [8]: Cmax in BALB/c mouse at 10 mg/kg, po. In kind it is ADME, organism-based. As to conditions: in vivo. Further details: dose 10 mg/kg, route oral.
Data set [9] concerns the target C-C chemokine receptor type 5 (Mus musculus, UniProt P51682). The experiment in a line: Inhibition of mouse CCR5.
Data set [10] is described as follows: AUC in BALB/c mouse at 10 mg/kg, po. In kind it is ADME, organism-based. Further details: dose 10 mg/kg, route oral. As to conditions: plasma.
Data set [11] is described as follows: Cmax in CD-1 mouse at 10 mg/kg, po. In kind it is ADME, organism-based. Further details: dose 10 mg/kg, route oral. The conditions noted are these: in vivo. A digest of the protocol:
as §1

A short description of data set [12]: Oral bioavailability in CD-1 mouse at 10 mg/kg, po. Type of data set: ADME, organism-based. As to conditions: in vivo. The procedure, abridged:
as §1

Another data set addresses T2, CCR2 protein (Macaca fascicularis, UniProt Q6Y3N0).
T2 sequence (Q6Y3N0 whole entry): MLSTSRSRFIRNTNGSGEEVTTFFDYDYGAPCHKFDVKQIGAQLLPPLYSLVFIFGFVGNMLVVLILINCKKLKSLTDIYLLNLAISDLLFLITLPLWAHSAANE
Put plainly: Inhibition of cynomolgus CCR2.

Data set [13] deals with T3, C-C chemokine receptor type 2 (Rattus norvegicus, UniProt O55193).
T3 sequence (O55193 whole entry): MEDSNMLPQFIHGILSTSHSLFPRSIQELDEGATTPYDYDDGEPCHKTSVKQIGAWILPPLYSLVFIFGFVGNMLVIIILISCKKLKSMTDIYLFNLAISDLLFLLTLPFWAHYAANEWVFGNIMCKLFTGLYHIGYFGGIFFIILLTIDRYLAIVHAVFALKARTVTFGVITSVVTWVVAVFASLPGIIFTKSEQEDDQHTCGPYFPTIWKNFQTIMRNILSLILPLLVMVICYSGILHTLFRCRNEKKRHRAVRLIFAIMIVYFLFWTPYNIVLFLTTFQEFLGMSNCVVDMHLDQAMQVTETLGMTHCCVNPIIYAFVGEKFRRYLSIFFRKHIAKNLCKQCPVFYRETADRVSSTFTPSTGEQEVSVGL
Put plainly: Inhibition of rat CCR2.

Data set [14] is described as follows: Half life in CD-1 mouse at 5 mg/kg, iv. Type of data set: ADME, organism-based. The conditions noted are these: in vivo. Also on record: dose 5 mg/kg, route intravenous. A digest of the protocol:
as §1

A short description of data set [15]: AUC in CD-1 mouse at 10 mg/kg, po. In kind it is ADME, organism-based. Further details: dose 10 mg/kg, route oral. The conditions noted are these: plasma. The procedure, abridged: as §1
The next data set concerns Mus musculus. Put plainly: Volume of distribution at steady state in CD-1 mouse at 5 mg/kg, iv. In kind it is ADME, organism-based. The conditions noted are these: in vivo. Also on record: dose 5 mg/kg, route intravenous. A digest of the protocol:
as §1

Each structure is given as a SMILES string.

C-C chemokine receptor type 2 (Mus musculus, UniProt P51683), sequence (P51683 whole entry): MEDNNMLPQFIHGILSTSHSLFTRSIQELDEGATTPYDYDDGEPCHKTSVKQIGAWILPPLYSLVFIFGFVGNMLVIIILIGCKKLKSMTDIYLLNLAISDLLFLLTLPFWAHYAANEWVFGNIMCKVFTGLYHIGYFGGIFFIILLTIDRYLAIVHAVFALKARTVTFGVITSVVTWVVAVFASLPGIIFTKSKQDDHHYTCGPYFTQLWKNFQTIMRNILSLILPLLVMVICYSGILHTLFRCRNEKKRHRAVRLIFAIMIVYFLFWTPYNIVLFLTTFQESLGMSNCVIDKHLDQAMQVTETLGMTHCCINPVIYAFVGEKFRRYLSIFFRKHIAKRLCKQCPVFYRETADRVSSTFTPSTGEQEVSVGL
C-C chemokine receptor type 2 (Homo sapiens, UniProt P41597), sequence (P41597 whole entry): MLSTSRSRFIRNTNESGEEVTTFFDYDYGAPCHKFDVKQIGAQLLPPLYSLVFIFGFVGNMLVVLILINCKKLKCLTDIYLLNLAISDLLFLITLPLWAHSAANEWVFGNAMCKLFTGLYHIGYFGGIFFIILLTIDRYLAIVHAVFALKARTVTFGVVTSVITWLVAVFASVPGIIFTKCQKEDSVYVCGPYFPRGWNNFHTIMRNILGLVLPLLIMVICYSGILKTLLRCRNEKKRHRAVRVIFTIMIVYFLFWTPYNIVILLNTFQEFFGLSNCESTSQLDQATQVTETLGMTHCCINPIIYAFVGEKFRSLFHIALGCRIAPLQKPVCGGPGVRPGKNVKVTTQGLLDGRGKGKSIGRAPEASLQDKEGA
C-C chemokine receptor type 5, sequence (P51682 whole entry): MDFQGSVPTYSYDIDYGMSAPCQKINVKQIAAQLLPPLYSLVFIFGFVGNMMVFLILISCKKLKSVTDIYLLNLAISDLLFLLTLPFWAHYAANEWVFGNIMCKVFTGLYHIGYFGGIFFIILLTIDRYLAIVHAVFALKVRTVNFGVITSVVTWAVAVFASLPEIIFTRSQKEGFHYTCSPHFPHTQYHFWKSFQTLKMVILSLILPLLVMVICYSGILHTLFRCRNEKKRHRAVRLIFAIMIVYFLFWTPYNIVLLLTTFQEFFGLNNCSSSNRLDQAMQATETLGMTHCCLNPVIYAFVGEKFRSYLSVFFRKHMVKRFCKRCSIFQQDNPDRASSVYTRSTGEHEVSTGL
Voltage-gated inwardly rectifying potassium channel KCNH2, sequence (Q12809 whole entry): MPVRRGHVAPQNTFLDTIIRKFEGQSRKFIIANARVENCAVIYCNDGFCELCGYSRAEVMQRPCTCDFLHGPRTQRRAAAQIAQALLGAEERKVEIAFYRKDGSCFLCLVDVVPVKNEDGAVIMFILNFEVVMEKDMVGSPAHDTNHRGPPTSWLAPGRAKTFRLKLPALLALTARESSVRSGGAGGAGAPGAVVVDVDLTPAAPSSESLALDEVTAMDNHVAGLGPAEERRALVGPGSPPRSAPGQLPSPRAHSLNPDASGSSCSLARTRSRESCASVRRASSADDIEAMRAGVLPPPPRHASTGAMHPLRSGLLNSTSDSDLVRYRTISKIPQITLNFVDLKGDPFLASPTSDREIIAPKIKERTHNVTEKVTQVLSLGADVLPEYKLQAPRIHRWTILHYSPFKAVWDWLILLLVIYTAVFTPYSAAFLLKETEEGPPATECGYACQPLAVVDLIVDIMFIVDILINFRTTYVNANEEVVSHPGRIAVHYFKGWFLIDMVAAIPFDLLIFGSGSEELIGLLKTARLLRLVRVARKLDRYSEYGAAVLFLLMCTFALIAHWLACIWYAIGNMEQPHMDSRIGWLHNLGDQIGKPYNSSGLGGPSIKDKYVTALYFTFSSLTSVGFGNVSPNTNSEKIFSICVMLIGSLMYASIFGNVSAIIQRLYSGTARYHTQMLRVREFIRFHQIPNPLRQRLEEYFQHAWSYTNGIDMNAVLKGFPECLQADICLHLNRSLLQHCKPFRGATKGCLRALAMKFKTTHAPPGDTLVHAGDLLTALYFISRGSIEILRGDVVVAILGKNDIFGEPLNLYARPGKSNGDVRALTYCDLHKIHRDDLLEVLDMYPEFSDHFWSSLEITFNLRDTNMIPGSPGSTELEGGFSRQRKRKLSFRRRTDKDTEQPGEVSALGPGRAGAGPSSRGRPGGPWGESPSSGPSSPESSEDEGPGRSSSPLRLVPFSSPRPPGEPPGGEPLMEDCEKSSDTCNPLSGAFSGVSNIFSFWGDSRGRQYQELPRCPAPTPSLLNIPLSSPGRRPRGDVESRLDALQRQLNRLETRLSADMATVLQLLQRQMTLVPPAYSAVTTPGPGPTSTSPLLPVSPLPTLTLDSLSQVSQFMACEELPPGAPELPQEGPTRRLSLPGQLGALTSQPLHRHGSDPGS

As to `O=C(CNC(=O)c1cccc(C(F)(F)F)c1)N[C@H]1CN([C@H]2CC[C@@H](c3ccccc3)CC2)C[C@@H]1OCc1ccccc1`, the IC50 was determined as 17 nM in [1] and 51 nM in data set [2].
For `CCO[C@H]1CN([C@H]2CC[C@@](O)(c3ccccc3)CC2)C[C@@H]1NC(=O)CNC(=O)c1cccc(C(F)(F)F)c1`, the IC50 is 2.3 nM in data set [1] and 10 nM in data set [2]. Further, the results for the fraction unbound in data set [3] and in data set [4] were 0.26 and 0.18, respectively.
Take `CCO[C@H]1CN([C@H]2CC[C@@](O)(c3ccc(C)cc3)CC2)C[C@@H]1NC(=O)CNC(=O)c1cccc(C(F)(F)F)c1`: the IC50 in data set [1] is 2.3 nM; in data set [2] it was 2.1 nM. For the same compound, in data set [4], the fraction unbound came to 0.079.
For `CCO[C@H]1CN([C@H]2CC[C@@](O)(c3ccc4c(c3)OCO4)CC2)C[C@@H]1NC(=O)CNC(=O)c1cccc(C(F)(F)F)c1`, the IC50 in [5] is 13000 nM; in data set [6], above 1000 nM; in data set [9], above 3000 nM; against CCR2 protein, 16 nM; in data set [13], 7.3 nM. The clearance in data set [7] was 85 mL/min/kg. Moreover, the Cmax is 961 nM in data set [8] and 1890 nM in data set [11]. Further, the AUC in [10] worked out at 3.89 µM·h; in [15], 2.66 µM·h. In addition, the fraction unbound in [3] worked out at 0.24; in data set [4] it was 0.15. The compound further showed a bioavailability in [12] of 47%. Besides, the half-life in data set [14] is 1 h. Further, in the data set with Mus musculus, the Vdss was 2.8 L/kg.
For `O=C(CNC(=O)c1cccc(C(F)(F)F)c1)N[C@H]1CN([C@H]2CC[C@@H](c3ccccc3)C2)C[C@@H]1O`, in [1], the IC50 was 120 nM.
On to `O=C(CNC(=O)c1cccc(C(F)(F)F)c1)N[C@H]1CN([C@H]2CC[C@H](c3ccccc3)C2)C[C@@H]1O`, for which the IC50 in [1] is above 1000 nM.
Still for that read-out and setting: under `O=C(CNC(=O)c1cccc(C(F)(F)F)c1)N[C@H]1CN([C@H]2CCC[C@@H](c3ccccc3)C2)C[C@@H]1O` stands above 1000 nM; under `O=C(CNC(=O)c1cccc(C(F)(F)F)c1)N[C@H]1CN([C@H]2CCC[C@H](c3ccccc3)C2)C[C@@H]1O`, above 1000 nM.
In the case of `O=C(CNC(=O)c1cccc(C(F)(F)F)c1)N[C@H]1CN([C@H]2CC[C@@H](c3ccccc3)CC2)C[C@@H]1O`, the IC50 in data set [1] amounted to 7.4 nM; in [2], 186 nM. Besides, in data set [3], the fraction unbound came out at 0.026.
In [1], `O=C(CNC(=O)c1cccc(C(F)(F)F)c1)N[C@H]1CN([C@H]2CC[C@H](c3ccccc3)CC2)C[C@@H]1O` registered an IC50 above 1000 nM.
On to `O=C(CNC(=O)c1cccc(C(F)(F)F)c1)N[C@H]1CN(C2CCN(c3ccccc3)CC2)C[C@@H]1O`, for which the IC50 in [1] was found to be 649 nM. This counts as sub-micromolar.
`CCO[C@H]1CN([C@H]2CC[C@@H](c3ccccc3)CC2)C[C@@H]1NC(=O)CNC(=O)c1cccc(C(F)(F)F)c1`: the values for the IC50 in data set [1] and in [2] were 0.95 nM and 1.9 nM, respectively. Moreover, the values for the fraction unbound in data set [3] and in data set [4] were below 0.005 and 0.023, respectively.
Consider `CCCO[C@H]1CN([C@H]2CC[C@@H](c3ccccc3)CC2)C[C@@H]1NC(=O)CNC(=O)c1cccc(C(F)(F)F)c1`, for which the figures for the IC50 in [1] and in data set [2] were 2.9 nM and 1.9 nM, respectively.
With `CCCCO[C@H]1CN([C@H]2CC[C@@H](c3ccccc3)CC2)C[C@@H]1NC(=O)CNC(=O)c1cccc(C(F)(F)F)c1`, the IC50 in data set [1] came out at 47 nM; in [2] it was 54 nM.

Usually IC50 stands for the midpoint of a concentration-inhibition curve. Read a high IC50 as a need for much substance. A word on the clearance: it is a measure of how efficiently the substance is removed, as volume per time. As a reminder, the Cmax is the maximum level reached in the sampled fluid or tissue. Usually AUC stands for concentration integrated over time. A high value points to more exposure. What is called bioavailability is dose-corrected exposure relative to a reference, in per cent. Low readings indicate little systemic uptake, high ones much systemic uptake. The term half-life denotes the time in which the quantity being followed falls by half. What is called Vdss is the apparent volume that relates the amount in the body to the concentration in plasma or blood. A lower Vdss goes with little distribution into tissue.
